High-throughput results from PubChem.
CYP2C9 inhib: blockers of cytochrome P450 2C9 activity – biochemical, luminescence, ADME assay, primary screen | CYP2C9 Supersomes, luciferin-H conversion | inhibition, % at 5 µM | 96,000 compounds, 20% hits | AID 777, 2007;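 active = blocking of liver enzyme CYP2C9 beyond about 50% at 5 µM, limit read from the data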
CYP2C9 activ: human CYP2C9 activators, primary screen, biochemical, luminescence | Cytochrome P450 2C9 (Homo sapiens), P11712 | recombinant CYP2C9, luciferin-H conversion; hits give high values; factor 1 = untreated enzyme, 0 = blocked | activation factor at 5 µM | 96,000 compounds, 1.4% hits;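 active = activation factor of 2 or more for CYP2C9 at a 5 µM dose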
CYP2C19 inh: blockers of cytochrome P450 2C19 activity – biochemical, luminescence, ADME assay, primary screen; CYP2C19 Supersomes, luciferin-H EGE luminescence, 30 min; inhibition, % at 5 µM; 96,000 compounds, 21% hits; AID 778, 2007;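 active = CYP2C19 inhibition above a set limit at 5 µM in the primary screen, cut at about 50% in these data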
Target sequence (P33261 whole entry, looked up): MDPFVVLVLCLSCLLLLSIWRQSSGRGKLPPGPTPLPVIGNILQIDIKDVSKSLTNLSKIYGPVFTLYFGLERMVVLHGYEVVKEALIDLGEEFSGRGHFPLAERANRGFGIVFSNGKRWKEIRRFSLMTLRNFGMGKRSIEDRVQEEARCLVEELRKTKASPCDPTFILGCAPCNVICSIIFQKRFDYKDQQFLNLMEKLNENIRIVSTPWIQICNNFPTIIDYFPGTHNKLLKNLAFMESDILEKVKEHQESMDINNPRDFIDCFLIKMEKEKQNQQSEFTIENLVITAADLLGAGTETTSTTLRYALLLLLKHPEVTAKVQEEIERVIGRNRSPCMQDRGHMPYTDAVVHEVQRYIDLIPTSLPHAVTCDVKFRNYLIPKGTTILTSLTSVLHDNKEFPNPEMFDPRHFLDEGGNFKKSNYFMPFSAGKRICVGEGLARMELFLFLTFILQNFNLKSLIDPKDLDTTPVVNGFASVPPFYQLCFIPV
Cav3 T inh: Cav3.2 calcium influx blockers – cell-based, Fluo-4 calcium fluorescence, FDSS, MLSMR library, primary screen; 100,000 compounds, 4% hits; Voltage-dependent T-type calcium channel subunit alpha-1H (Homo sapiens), O95180; B-score at 10 µM; Cav3.2-expressing cells; hits give low values;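 active = single-dose well whose peak fluorescence ratio is a statistical outlier from its plate by either plate-standardised score or position-corrected B-score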
CYP2C19 activ: human CYP2C19 activators, primary screen, biochemical, luminescence | activation factor at 5 µM | AID 1025, 2008 | recombinant CYP2C19, luciferin-H EGE luminescence; hits give high values; 0 = fully inhibited enzyme, 1 = untreated enzyme | 96,000 tested, under 10 active | Cytochrome P450 2C19 (Homo sapiens), P33261;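 active = activation factor of at least 2 at 5 µM in the primary screen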
HIV Rev-RRE inh: HIV-1 Rev-RRE binding inhibitors, primary screen, biochemical, FRET, protein-RNA interaction | 97,000 compounds, 0.79% hits | Rev peptide-RRE RNA binding | P05866 | AID 704, 2007 | inhibition, % at 8 µM;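 active = inhibition above the screen-wide mean plus 3 SD, cut at about 35% in these data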
Target sequence (P05866 whole entry, looked up): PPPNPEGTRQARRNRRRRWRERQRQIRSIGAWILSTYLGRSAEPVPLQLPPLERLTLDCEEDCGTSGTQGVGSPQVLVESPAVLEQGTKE
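Material: labelled RRE RNA duplex and labelled Rev peptide / Buffer or medium: HEPES pH 7.5 salt buffer with EDTA / Compound dosing: single point, 8 µM final nominal compound concentration / Benchmarks: DMSO low control, neomycin B high control / Timing: 5 min preincubation and 15 min binding, 25 °C / Technique: FRET fluorescence readout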
Of the large screens only hits and unclear results are named; the others gave an inactive call. The list is not random: actives were taken first. Their share in the collection is about 27%.

Cc1nc(SCC(=O)Nc2ccccc2)c2oc3ccccc3c2n1	CYP2C9 inhib 80, CYP2C19 inh 51
CCOC(=O)C1=C(O)/C(=C\c2cccc(OC)c2)N=C1C	CYP2C19 inh 65
Cc1ccc(C)c(NC(=O)Cn2nc(-c3ccccc3)nc2-c2ccccc2)c1	none
CCC1=C(OC(=O)N(CC)CC)N2C(=O)OC(=NCC(=O)OC)[C@]2(Cc2ccccc2)[C@H]2C1=CC[C@H]1C(=O)NC(=O)[C@H]12	none (no result: CYP2C9 inhib, CYP2C9 activ, CYP2C19 inh, CYP2C19 activ, HIV Rev-RRE inh)
Cc1ccccc1-c1nc(CS(=O)CC(=O)NCc2ccccc2)c(C)o1 (stereo unspecified)	CYP2C9 inhib 76, CYP2C19 inh 78
O=C(C1CC(c2ccc(F)cc2)=NO1)N1CCN(c2ccccc2)CC1 (stereo unspecified)	none
COCCCNC(=O)c1c(N)n(/N=C/c2cccs2)c2nc3ccccc3nc12	CYP2C9 inhib 67 (no result: HIV Rev-RRE inh)
CN1CCN(C(=O)C2CC(c3c(F)cccc3Cl)=NO2)CC1 (stereo unspecified)	CYP2C9 activ 2.8
COc1cccc(C(=O)Nc2ccc(C(=O)O)cc2)c1	none
Cc1onc(-c2ccccc2Cl)c1C(=O)Nc1sc2c(c1C(N)=O)CCC(C)C2 (stereo unspecified)	none (no result: CYP2C9 inhib, CYP2C9 activ, CYP2C19 inh, Cav3 T inh, CYP2C19 activ)
Cc1ccccc1C(=O)N1CCC(C(=O)Nc2cccc(F)c2)CC1	CYP2C9 inhib 51
COc1cccc(NC2SC(=O)N(c3ccccc3)C2=O)c1 (stereo unspecified)	none (no result: HIV Rev-RRE inh)
COc1ccc(CN2CCC(C(=O)NCCc3ccc(OC)c(OC)c3)CC2)c(OC)c1	none
CCCN1C(=O)C(O)(CC(=O)c2cccc(OC)c2)c2ccccc21 (stereo unspecified)	CYP2C19 inh 87
O=C(CSc1n[nH]c(-c2ccccc2Br)n1)NC(=O)NCc1ccco1	CYP2C9 inhib 58.9 (no result: HIV Rev-RRE inh)
COc1ccccc1C1CC(c2ccc(Cl)cc2)Nc2ncnn21 (stereo unspecified)	CYP2C9 inhib 70, CYP2C19 inh 98
CCC(Cc1ccccc1)NC(=O)CSc1ccsc1[N+](=O)[O-] (stereo unspecified)	CYP2C19 inh 72
COc1ccc(OC)c(Nc2ncnc3ccccc23)c1	none
CCn1c(SCC(=O)Nc2cc(F)ccc2C)nnc1-c1ccccc1O	CYP2C9 inhib 81, CYP2C19 inh 95
Cc1ccc(N2CC(C(=O)N3CCCc4ccccc43)CC2=O)cc1 (stereo unspecified)	CYP2C9 inhib 96, CYP2C19 inh 68
OCC#CCSc1nnc(-c2ccccc2Br)o1	none
O=c1c(-c2ccc(Br)cc2)coc2c(CN3CCOCC3)c(O)ccc12	CYP2C9 inhib 58
COc1ccc(OC(C)C(=O)NCc2cccnc2)cc1 (stereo unspecified)	none
CC(C)CCOc1ccc(C(=O)O)cc1	CYP2C9 inhib 83, CYP2C19 inh 83
Fc1ccc(C(c2ccc(F)cc2)N2CCN(C/C=C/c3ccccc3)CC2)cc1	Cav3 T inh -4.5 (no result: CYP2C9 inhib, CYP2C9 activ, CYP2C19 inh, CYP2C19 activ, HIV Rev-RRE inh)
COc1ccc(OC)c(NC(=O)Cc2coc3ccc(C)cc23)c1	CYP2C19 inh 53
O=C(CSc1n[nH]c(-c2ccco2)n1)N1c2ccccc2Sc2ccccc21	CYP2C9 inhib 52 (no result: HIV Rev-RRE inh)
COc1cc(Sc2ccc(C)cc2)c(OC)cc1N	CYP2C19 inh 68
O=C(COC(=O)C1CC2C=CC1C2)Nc1ccc2c(c1)OC(F)(F)O2 (stereo unspecified)	Cav3 T inh -5.49 (no result: CYP2C9 inhib, CYP2C9 activ, CYP2C19 inh, CYP2C19 activ)
CCOC(=O)N1CCN(C(=O)CNS(=O)(=O)c2cccs2)CC1	none
CCOC(=O)CSC(C)C(=O)Nc1nnc(C(C)C)s1 (stereo unspecified)	none (no result: CYP2C9 inhib, CYP2C9 activ, CYP2C19 inh, CYP2C19 activ)
CCOCC(=O)Nc1cccc(Br)c1	none (no result: Cav3 T inh)
CCc1nc(C)cn1S(=O)(=O)c1cc(Cl)c(OC)cc1Cl	none
Cc1nc(Nc2ccc3c(c2)OCO3)c2oc3ccccc3c2n1	CYP2C9 inhib 66, CYP2C19 inh 55
Cc1cc(NC(=O)C2CC=CCC2C(=O)O)no1 (stereo unspecified)	none
CCCCOc1ccccc1C1C(C(=O)OC)=CN(CC)C=C1C(=O)OC	none (no result: Cav3 T inh)
O=C(Cc1ccc(-n2cccc2)cc1)N1CCN(c2ccccc2F)CC1	CYP2C9 inhib 63 (no result: Cav3 T inh)
COCC(C)OC(=O)C(C#N)c1nc2ccccc2nc1N1CCN(Cc2ccccc2)CC1 (stereo unspecified)	CYP2C9 inhib 90, CYP2C19 inh 74, Cav3 T inh -6.1
O=[N+]([O-])c1ccc(NCCNS(=O)(=O)c2ccccc2)c(C(F)(F)F)c1	CYP2C9 inhib 75, CYP2C19 inh 88, Cav3 T inh -4.9
Cc1cc(C)c2c(N)c(S(=O)c3ccc(C(C)(C)C)cc3)sc2n1 (stereo unspecified)	CYP2C19 inh 61
CCOC(=O)c1sc(C)c2c1NC(c1ccc(N(C)C)cc1)NC2=O (stereo unspecified)	Cav3 T inh -3.6
CCOC(=O)C1=C(O)/C(=C/N(C)C)N=C1C	none (no result: Cav3 T inh)
Cc1cc(NC(=O)c2c(Cl)c(C)nn2C)no1	none
COC(=O)c1cc(OC)c(OC)cc1NC(=O)CSc1nnnn1Cc1ccccc1	CYP2C9 inhib 81.8, CYP2C19 inh 74.8
Cn1nc(C(=O)Nc2nc3ccc(S(C)(=O)=O)cc3s2)ccc1=O	none (no result: Cav3 T inh)
C=CCN(C(=O)CCC(=O)O)C1CC(=O)N(c2ccc(OCCC)cc2)C1=O (stereo unspecified)	none (no result: HIV Rev-RRE inh)
COc1ccc(CC(=O)NCc2ccco2)cc1OC	none
CCC/C=C1/CCCOC(C(=O)NCc2ccccc2)(C(F)(F)F)C1 (stereo unspecified)	none (no result: CYP2C9 inhib, CYP2C9 activ, CYP2C19 inh, CYP2C19 activ, HIV Rev-RRE inh)
CCOC(=O)c1nn(-c2ccccc2F)c(-c2ccccc2)c1C(=O)c1ccccc1	Cav3 T inh -4.4
COc1cccc(C2CC(c3ccc(C)cc3)n3nc(N)nc3N2)c1 (stereo unspecified)	none (no result: HIV Rev-RRE inh)
CCN1C(=O)N(S(=O)(=O)C(F)(F)F)[C@@H](c2ccccc2)C(C(=O)OC)=C1C	none (no result: CYP2C9 inhib, CYP2C9 activ, CYP2C19 inh, CYP2C19 activ, HIV Rev-RRE inh)
C/C(CC(=O)Nc1ccccc1[N+](=O)[O-])=N\NC(=O)COc1ccccc1C	none
